Source: PubChem BioAssay
Results filed as inconclusive are left out.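 Rule for the calls, unless noted: active = growth inhibition above 25% in both replicates, a cutoff set 3 SD above the mean; inconclusive = above 25% in only one replicate; inactive = the rest.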

Tests used:
[1] = OD615 S. cerevisiae growth inhibition, permissive medium, pilot counter-assay, permissive growth control for S. cerevisiae lifespan shortening project (AID 705); conditions: OD615, 24 h, at 10 µM, stronger effect = higher value
Procedure, shortened: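 System – S. cerevisiae with engineered DeaD lifespan system · Buffer or medium – SC raffinose/galactose permissive medium · Schedule – cells pre-grown 4 h, then 24 h compound exposure, 30 °C humidified · Technique – culture turbidity as optical density at 615 nm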

[2] = Restrictive medium S. cerevisiae growth inhibition, OD615, pilot screen of yeast lifespan reduction project, restrictive growth control (AID 706;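 active = growth inhibition above a set limit, 3 SD over mean compound inhibition, in both replicates, cut at about 43% in these data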;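 note: modified DeaD lifespan yeast strain shifted to restrictive glucose medium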); conditions: OD615, 48 h, at 10 µM, stronger effect = higher value
Procedure, shortened: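 Material: engineered S. cerevisiae DeaD strain / Medium: glucose-based CSMM-D restrictive medium / Compound: single dose of 10 µM compound final, 0.25% DMSO / Timing: 4 h pre-incubation, 48 h exposure at 30 °C / Technique: OD615 absorbance reading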

[3] = viability gain of MRP-1-high H69AR cells under doxorubicin, pilot screen, MRP-1 activator project, CellTiter-Glo, duplicate (AID 807;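 active = viability increase at or above a cutoff of the median across tested compounds plus 3 SD, cut at about 8.5% in these data, passing the limit was not always enough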;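 note: compound pretreatment 18-22 h then 72 h combined with doxorubicin; 0% = doxorubicin alone and 100% = vehicle without doxorubicin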); conditions: H69AR viability with doxorubicin, CellTiter-Glo luminescence; at 10 µM; stronger effect = higher value
[4] = growth suppression of beta-catenin knockout HCT116, pilot screen, human colon tumor cells (AID 823;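 active = cell viability at or below a set limit in both duplicate runs, the limit being the all-compound median minus 4 SD, cut at about 23% in these data, passing the limit was not always enough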;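 note: 0% = wells killed by 20 µM Hyamine and 100% = untreated DMSO cell wells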); conditions: CellTiter-Glo, 60 h, at 10 µM, stronger effect = lower value
[5] = growth suppression of PTEN-deleted HCT116, pilot screen, cell-based, HCT116 clonal line, CellTiter-Glo (AID 824;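 active = viability at or below 27.92% in each of two runs, the all-compound median minus 4 SD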;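 note: 0% = 20 µM Hyamine control and 100% = vehicle cell control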); conditions: 60 h, at 10 µM, stronger effect = lower value
[6] = inhibitors of the yeast RAM network, pilot screen, dse1pr::URA3 reporter, 5-FOA selection (AID 869;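 active = inhibition over a set limit, the all-compound mean plus 3 SD, in both replicate runs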;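 note: 0% = DMSO wells with no growth and 100% = 10 µM 1-NA-PP1 with full growth; RAM network block rescues cells from 5-FOA so hits raise OD615 growth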); conditions: S. cerevisiae dse1pr::URA3 5-FOA growth, OD615, 2 d; at 10 µM; stronger effect = higher value; strain carries analog-sensitive mutant Cbk1 kinase
[7] = RAM signaling pathway blockade in yeast – S. cerevisiae, Pdr1DBD-CYC8 efflux-inhibited sensitized strain, primary screen (AID 1298;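 active = RAM network inhibition above 8.4% in each of two replicates, 3 SD over the compound average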;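 note: 0% = DMSO untreated cells without growth and 100% = 10 µM 1-NA-PP1 full growth; higher means more yeast growth rescued from 5-FOA killing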); conditions: S. cerevisiae cbk1-as DSE1-URA3 strain, 5-FOA growth OD615, 2 d; at 50 µM; stronger effect = higher value

O=C(COc1ccc(F)cc1)Nc1nccs1
inactive: growth inhibition [1] -3.23% | growth inhibition [2] 4.43% | viability increase [3] 2.32% | viability [4] 103% | viability [5] 90.2% | inhibition [6] 3.26% | RAM network inhibition [7] 5.34%

O=C(Nc1nnc(-c2ccccc2)o1)c1nc2ccccc2s1
inactive: growth inhibition [1] -9.03% | growth inhibition [2] 10.3% | viability increase [3] -3.96% | viability [4] 93.8% | viability [5] 88.8% | inhibition [6] 1.39% | RAM network inhibition [7] 0.11%

COc1ccc(C2C3=C(CCCC3=O)Nc3nc(SCc4ccc(C(=O)O)cc4)nn32)cc1OC (stereo unspecified)
inactive: growth inhibition [1] -7.69% | growth inhibition [2] -1.59% | viability increase [3] -0.88% | viability [4] 92.8% | viability [5] 95.3% | inhibition [6] 3.18% | RAM network inhibition [7] 3.48%

COC(=O)C1=C(C)OC(N)=C(C#N)C1c1ccccc1F (stereo unspecified)
inactive: growth inhibition [1] -9.68% | growth inhibition [2] -3.74% | viability increase [3] -3.38% | viability [4] 94.9% | viability [5] 98.1% | inhibition [6] -0.37% | RAM network inhibition [7] -0.76%

O=C1Nc2ccc(S(=O)(=O)N3CCCCCC3)c3cccc1c23
inactive: growth inhibition [1] -0.465% | growth inhibition [2] -4.72% | viability increase [3] -2.03% | viability [4] 95.2% | viability [5] 86.2% | inhibition [6] 1.57% | RAM network inhibition [7] 0.81%

O=C1CCCc2sccc2N1
inactive: growth inhibition [1] -6.83% | growth inhibition [2] -3.71% | viability increase [3] -1.57% | viability [4] 106% | viability [5] 96.9% | inhibition [6] 0.26% | RAM network inhibition [7] 2.15%

COc1cc(C)c(S(=O)(=O)NCc2ccc3c(c2)OCO3)cc1C
inactive: growth inhibition [1] -2.38% | growth inhibition [2] 3% | viability increase [3] 0.6% | viability [4] 106% | viability [5] 102% | inhibition [6] -0.055% | RAM network inhibition [7] -0.06%

COc1ccc(OC)c(NC(=O)COC(=O)c2ccc(S(=O)(=O)N3CCOCC3)cc2)c1
inactive: growth inhibition [1] -3.99% | growth inhibition [2] 1.01% | viability increase [3] -1.17% | viability [4] 94.5% | viability [5] 91.9% | inhibition [6] 2.73% | RAM network inhibition [7] 5.32%

C=CCn1c(-c2ccc(N)cc2)nc2ccccc21
inactive: growth inhibition [1] -6.82% | growth inhibition [2] 3.25% | viability increase [3] -3.72% | viability [4] 93.3% | viability [5] 80.1% | inhibition [6] 1.5% | RAM network inhibition [7] 1.23%

CC(C)(Oc1ccc(Cl)cc1)C(=O)NCc1ccco1
inactive: growth inhibition [1] -1.12% | growth inhibition [2] -0.2% | viability increase [3] -4.22% | viability [4] 87.2% | viability [5] 80% | inhibition [6] 1.18% | RAM network inhibition [7] 5.92%

COC(=O)C(C)Sc1nnc(Cc2cc(=O)[nH]c(=O)[nH]2)n1-c1cccc(OC)c1 (stereo unspecified)
inactive: growth inhibition [1] -7.95% | growth inhibition [2] -0.1% | viability increase [3] 0.21% | viability [4] 104% | viability [5] 108% | inhibition [6] 2.8% | RAM network inhibition [7] 3%

COc1cc(NC(=O)c2c(-c3ccccc3Cl)noc2C)c2ncccc2c1
inactive: growth inhibition [1] -15.8% | growth inhibition [2] -18.1% | viability increase [3] -0.47% | viability [4] 60.2% | viability [5] 64.3% | inhibition [6] 2.6% | RAM network inhibition [7] 7.52%

CCN1CCN(CC(=O)NC2CCCCC2)C(=O)C1=O
inactive: growth inhibition [1] -14.6% | growth inhibition [2] -12.4% | viability increase [3] -0.83% | viability [4] 96.1% | viability [5] 96.3% | inhibition [6] 0.89% | RAM network inhibition [7] 2.42%

c1ccc(-c2nnn(C34CC5CC(CC(C5)C3)C4)n2)cc1
inactive: growth inhibition [1] -4.34% | growth inhibition [2] -0.125% | viability increase [3] 0.19% | viability [4] 90.8% | viability [5] 84.9% | inhibition [6] 0.215% | RAM network inhibition [7] 5.67%

CC(C)c1ccc(NC(=O)C(c2ccccc2)N2CCOCC2)cc1 (stereo unspecified)
inactive: growth inhibition [1] -0.695% | growth inhibition [2] 0.125% | viability increase [3] 1.44% | viability [4] 91.3% | viability [5] 83.6% | inhibition [6] 0.515% | RAM network inhibition [7] 0.47%

COc1ccccc1C1C(C(N)=O)=C(C)Nc2nc(-c3ccc(Cl)cc3)nn21 (stereo unspecified)
inactive: growth inhibition [1] -5.66% | growth inhibition [2] 0.335% | viability increase [3] -1.26% | viability [4] 95% | viability [5] 92.4% | inhibition [6] -0.455% | RAM network inhibition [7] -1.72%

Cc1cc(C)c(C)c(OCC(=O)NCCN(C)C)c1
inactive: growth inhibition [1] -11.6% | growth inhibition [2] -3.56% | viability increase [3] -1.08% | viability [4] 91% | viability [5] 91.3% | inhibition [6] 0.79% | RAM network inhibition [7] 0.26%

CC1(C)Oc2ccc3ccc(=O)oc3c2/C(=C/Nc2ccccn2)C1=O
inactive: growth inhibition [1] -22.4% | growth inhibition [2] -16% | viability increase [3] -1.39% | viability [4] 95% | viability [5] 93.3% | inhibition [6] 4.12% | RAM network inhibition [7] 6.38%

COc1cccc(C(=O)Nc2cc(=O)n(C)c(=O)n2C)c1
inactive: growth inhibition [1] -11% | growth inhibition [2] -8.35% | viability increase [3] -2.05% | viability [4] 103% | viability [5] 97.4% | inhibition [6] 2.98% | RAM network inhibition [7] 2.08%

Cn1c(=O)oc2cc(S(=O)(=O)N3CCCC(C(=O)N4CCn5c4nc4ccccc45)C3)ccc21 (stereo unspecified)
inactive: growth inhibition [1] -8.03% | growth inhibition [2] -7.74% | viability increase [3] -1.54% | viability [4] 77.7% | viability [5] 76.2% | inhibition [6] 0.695% | RAM network inhibition [7] 1.49%

COc1ccc(OC)c(CN2C(=O)c3ccccc3C2C(=O)NCc2cccnc2)c1 (stereo unspecified)
inactive: growth inhibition [1] -6.83% | growth inhibition [2] 2.58% | viability increase [3] 0.05% | viability [4] 106% | viability [5] 97.6% | inhibition [6] 0.155% | RAM network inhibition [7] 4.09%

COc1ccc(-c2nc(CS(=O)CC(=O)NCc3ccco3)c(C)o2)cc1 (stereo unspecified)
inactive: growth inhibition [1] -8.38% | growth inhibition [2] 17.3% | viability increase [3] -4.45% | viability [4] 92.5% | viability [5] 100% | inhibition [6] 1.88% | RAM network inhibition [7] 0.58%

Cc1cccc(-c2noc(CCc3ccccc3)n2)c1
inactive: growth inhibition [1] -13.3% | growth inhibition [2] -12% | viability increase [3] 0.39% | viability [4] 102% | viability [5] 98.1% | inhibition [6] 1.13% | RAM network inhibition [7] 2.14%
